This passage reports Ki, ED50 and Activity results from ChEMBL document CHEMBL1255228 (J Med Chem, 2010).

In assay [1] the target is Cannabinoid receptor 2 (Homo sapiens, UniProt P34972). In words: Displacement of [3H]CP55940 from human CB2 receptor expressed in HEK293 cells. Format: cell-based.
The target of assay [2] is Cannabinoid receptor 1 (Rattus norvegicus, UniProt P20272). In words: Displacement of [3H]CP55940 from rat brain CB1 receptor. On the technique in general: In a radioligand displacement assay an active substance lowers the binding of a labelled ligand.
Cannabinoid receptor 1, sequence (P20272 whole entry): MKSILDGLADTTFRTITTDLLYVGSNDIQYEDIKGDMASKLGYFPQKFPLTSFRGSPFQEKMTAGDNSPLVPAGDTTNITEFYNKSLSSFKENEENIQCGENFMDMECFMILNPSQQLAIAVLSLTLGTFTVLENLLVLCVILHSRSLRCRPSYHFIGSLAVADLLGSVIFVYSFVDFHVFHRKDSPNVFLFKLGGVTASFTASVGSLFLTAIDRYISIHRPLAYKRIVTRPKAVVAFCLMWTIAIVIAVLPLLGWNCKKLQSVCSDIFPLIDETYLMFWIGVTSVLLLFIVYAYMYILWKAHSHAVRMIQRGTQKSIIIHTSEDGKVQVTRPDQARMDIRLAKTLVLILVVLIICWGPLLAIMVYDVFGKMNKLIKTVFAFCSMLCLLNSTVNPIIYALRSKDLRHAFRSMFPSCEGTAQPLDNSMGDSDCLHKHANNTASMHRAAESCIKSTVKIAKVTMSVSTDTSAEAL
Assay [3] concerns the target Cannabinoid receptor 2 (Mus musculus, UniProt P47936). In words: Displacement of [3H]CP55940 from mouse spleen CB2 receptor. Format: tissue-based.
Assay [4] concerns Rattus norvegicus. In words: Antinociceptive activity in sc dosed Sprague-Dawley rat assessed as thermal-stimulus induced tail flick latency after 120 mins. The settings on record: 2 h. Format: functional. The method in brief: (§1)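 Female Sprague-Dawley rats (200–350 g, n=5-6/group), tested repeatedly with ≥3 days between sessions. Drug given s.c. (1.0 ml/kg) in 20% ethanol/20% alkamuls/60% saline diluted with saline; morphine in saline. Lamp set for 2–3 sec baseline, 6.0 sec cut-off; two baselines at 10 min intervals; latency read at 30, 60, 120, 180, 360 min. Expressed as %MPE.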
(Thermal pain tests record how soon the animal reacts.)

For assay [5], the species on record is Rattus norvegicus. In words: Antinociceptive activity in Sprague-Dawley rat assessed as reduction in heat-induced tail flick latency. Format: functional. More on the design: scale not given: the % may be the effect or the level left. An outline of the steps:
as §1

The test system of assay [6] is Rattus norvegicus. As to the kind of experiment: Antinociceptive activity in Sprague-Dawley rat assessed as reduction in heat-induced tail flick latency at 0.1 mg/kg, sc after 120 mins. Format: functional. More on the design: scale not given: the % may be the effect or the level left. The note with it: route subcutaneous. The method in brief:
as §1

pKi: −log10 of the molar value.

Cannabinoid receptor 2 (Homo sapiens, UniProt P34972), sequence (P34972 whole entry): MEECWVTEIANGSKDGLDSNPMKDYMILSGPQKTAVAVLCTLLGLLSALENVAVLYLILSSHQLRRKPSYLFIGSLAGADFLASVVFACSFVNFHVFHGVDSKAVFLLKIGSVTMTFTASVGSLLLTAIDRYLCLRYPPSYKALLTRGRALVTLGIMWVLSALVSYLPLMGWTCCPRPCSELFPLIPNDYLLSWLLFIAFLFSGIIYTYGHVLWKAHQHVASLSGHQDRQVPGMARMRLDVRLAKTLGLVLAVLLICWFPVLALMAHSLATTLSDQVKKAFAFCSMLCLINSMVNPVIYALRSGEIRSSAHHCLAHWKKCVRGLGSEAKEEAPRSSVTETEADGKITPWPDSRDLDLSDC
Cannabinoid receptor 2 (Mus musculus, UniProt P47936), sequence (P47936 whole entry): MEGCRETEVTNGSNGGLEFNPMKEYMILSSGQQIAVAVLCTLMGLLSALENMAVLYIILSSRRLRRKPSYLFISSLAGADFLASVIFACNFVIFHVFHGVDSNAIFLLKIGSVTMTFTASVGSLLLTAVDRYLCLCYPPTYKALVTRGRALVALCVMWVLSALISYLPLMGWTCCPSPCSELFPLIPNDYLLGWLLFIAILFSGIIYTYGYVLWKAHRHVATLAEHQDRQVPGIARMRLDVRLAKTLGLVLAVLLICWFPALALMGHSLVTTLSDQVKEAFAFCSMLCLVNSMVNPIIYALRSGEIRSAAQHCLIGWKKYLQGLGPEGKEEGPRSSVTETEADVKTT

For the compound `CCCCCCC1(c2cc(O)c3c(c2)OC(C)(C)[C@@H]2CCC(=O)C[C@@H]32)SCCS1`, the pKi in assay [1] is 7.49; in assay [2] it was 8.18; in assay [3], 7.37.
As to `CC1(C)Oc2cc(C3(CCCCCBr)CCC3)cc(O)c2[C@@H]2CC(=O)CC[C@H]21`, the pKi in assay [1] was 8.23; in assay [2], 8.63; in assay [3], 8.12.
Consider `CC1(C)Oc2cc(C3(CCCCCBr)CCC3)cc(O)c2[C@@H]2C[C@@H](O)CC[C@H]21`, for which, in assay [2], the pKi is 8.82.
With `CC1(C)Oc2cc(C3(CCCCCBr)CCC3)cc(O)c2[C@@H]2C[C@H](O)CC[C@H]21`, the pKi in assay [2] is 8.86.
For the compound `CCCCCc1cc(O)c2c(c1)OC(C)(C)[C@@H]1CCC(=O)C[C@@H]21`, the negative logarithm of the Ki (pKi) in assay [2] was 6.48; in assay [3], 6.58.
For the compound `CCCCCCC1(c2cc(O)c3c(c2)OC(C)(C)[C@@H]2CCC(=O)C[C@@H]32)CCC1`, the negative-log Ki (pKi) in assay [1] was 7.92; in assay [2], 9.08; in assay [3], 7.86.
Turning to `CC1(C)Oc2cc(C3(CCCCCCBr)CCCC3)cc(O)c2[C@@H]2CC(=O)CC[C@H]21`, the pKi in assay [1] was 8.52; in assay [2], 8.30; in assay [3], 8.80.
With `CC1(C)Oc2cc(C3(CCCCBr)CCCC3)cc(O)c2[C@@H]2CC(=O)CC[C@H]21`, the pKi was 7.88 in assay [2] and 7.86 in assay [3].
In the case of `CCCCCCC1(c2cc(O)c3c(c2)OC(C)(C)[C@@H]2CC[C@@H](O)C[C@@H]32)CCC1`, the ED50 in assay [4] was 0.026 mg/kg. For the same compound, the results for the negative logarithm of the Ki (pKi) in assay [1], in assay [2] and in assay [3] were 8.29, 9.80 and 8.38, respectively.
For the compound `CCCC/C=C\C1(c2cc(O)c3c(c2)OC(C)(C)[C@@H]2CCC(=O)C[C@@H]32)CCC1`, the pKi was 7.82 in assay [1], 8.95 in assay [2] and 7.92 in assay [3].
For `CC1(C)Oc2cc(C3(CCCCCBr)CCCC3)cc(O)c2[C@@H]2CC(=O)CC[C@H]21`, in that order: 8.88, 8.99 and 8.59.
With `CCCC/C=C\C1(c2cc(O)c3c(c2)OC(C)(C)[C@@H]2CCC(=O)C[C@@H]32)CCCC1`, the pKi in assay [1] was 8.15; in assay [2] it was 8.91; in assay [3], 8.28.
For the compound `CC1(C)Oc2cc(C3(CCCCC#N)CCCC3)cc(O)c2[C@@H]2CC(=O)CC[C@H]21`, the pKi was 8.50 in assay [2] and 8.56 in assay [3].
In the case of `Cc1c(C(=O)NN2CCCCC2)nn(-c2ccc(Cl)cc2Cl)c1-c1ccc(Cl)cc1` [RIMONABANT], the Activity in assay [5] came out at 48%; in assay [6] it was 85.4%.
On to `CCCCCCC(C)(C)c1cc(O)c2c(c1)OC(C)(C)[C@@H]1CCC(=O)C[C@@H]21` [NABILONE], for which the figures for the pKi in assay [2] and in assay [3] were 8.66 and 8.74, respectively.
Regarding `CCCCCCC1(c2cc(O)c3c(c2)OC(C)(C)[C@@H]2CCC(=O)C[C@@H]32)CCCC1`, the negative logarithm of the Ki (pKi) is 8.48 in assay [1], 8.75 in assay [2] and 9.01 in assay [3].

Usually pKi stands for the negative decadic logarithm of the Ki, by convention in mol/L. One may read the ED50 as the dose that gives a 50% effect, or the effect in half of the subjects.
